This passage reports IC50, inhibition and Activity results from ChEMBL document CHEMBL4814002, “Synthesis, biological evaluation, and docking studies of novel pyrrolo[2,3-b]pyridine derivatives as both ectonucleotide pyrophosphatase/phosphodiesterase inhibitors and antiproliferative agents” (Eur J Med Chem, 2021).

Data set [1] concerns the target T1, Ectonucleotide pyrophosphatase/phosphodiesterase family member 1 (Homo sapiens, UniProt P22413).
T1 sequence (P22413 whole entry): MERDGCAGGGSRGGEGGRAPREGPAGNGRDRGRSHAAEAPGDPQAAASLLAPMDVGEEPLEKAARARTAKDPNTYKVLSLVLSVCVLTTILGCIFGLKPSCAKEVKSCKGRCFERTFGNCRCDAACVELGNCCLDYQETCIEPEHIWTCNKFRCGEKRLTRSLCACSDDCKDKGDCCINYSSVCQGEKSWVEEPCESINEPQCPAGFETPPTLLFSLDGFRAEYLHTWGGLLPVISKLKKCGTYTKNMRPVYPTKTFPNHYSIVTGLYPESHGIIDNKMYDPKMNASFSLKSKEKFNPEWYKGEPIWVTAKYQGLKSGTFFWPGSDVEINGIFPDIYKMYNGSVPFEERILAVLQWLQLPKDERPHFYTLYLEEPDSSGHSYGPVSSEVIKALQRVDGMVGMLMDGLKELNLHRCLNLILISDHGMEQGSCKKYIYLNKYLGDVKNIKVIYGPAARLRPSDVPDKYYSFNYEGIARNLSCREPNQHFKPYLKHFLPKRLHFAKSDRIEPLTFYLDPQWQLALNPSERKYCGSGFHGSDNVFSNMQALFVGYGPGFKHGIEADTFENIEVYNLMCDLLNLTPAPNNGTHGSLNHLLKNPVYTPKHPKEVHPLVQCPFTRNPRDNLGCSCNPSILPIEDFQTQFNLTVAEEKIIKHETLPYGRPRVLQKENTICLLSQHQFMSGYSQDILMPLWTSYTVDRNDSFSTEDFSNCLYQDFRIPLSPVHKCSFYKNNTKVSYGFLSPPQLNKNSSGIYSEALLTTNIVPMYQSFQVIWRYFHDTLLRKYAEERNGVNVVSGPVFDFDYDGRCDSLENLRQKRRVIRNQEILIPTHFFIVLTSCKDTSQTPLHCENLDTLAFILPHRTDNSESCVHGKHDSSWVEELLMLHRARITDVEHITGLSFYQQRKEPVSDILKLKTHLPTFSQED
Kind of data set: Inhibition of human NPP1 transfected in COS7 cells using pNP-TMP as substrate incubated for 35 mins. Type of data set: cell-based.

Data set [2] has as its target T2, Ectonucleotide pyrophosphatase/phosphodiesterase family member 3 (Homo sapiens, UniProt O14638).
T2 sequence (O14638 whole entry): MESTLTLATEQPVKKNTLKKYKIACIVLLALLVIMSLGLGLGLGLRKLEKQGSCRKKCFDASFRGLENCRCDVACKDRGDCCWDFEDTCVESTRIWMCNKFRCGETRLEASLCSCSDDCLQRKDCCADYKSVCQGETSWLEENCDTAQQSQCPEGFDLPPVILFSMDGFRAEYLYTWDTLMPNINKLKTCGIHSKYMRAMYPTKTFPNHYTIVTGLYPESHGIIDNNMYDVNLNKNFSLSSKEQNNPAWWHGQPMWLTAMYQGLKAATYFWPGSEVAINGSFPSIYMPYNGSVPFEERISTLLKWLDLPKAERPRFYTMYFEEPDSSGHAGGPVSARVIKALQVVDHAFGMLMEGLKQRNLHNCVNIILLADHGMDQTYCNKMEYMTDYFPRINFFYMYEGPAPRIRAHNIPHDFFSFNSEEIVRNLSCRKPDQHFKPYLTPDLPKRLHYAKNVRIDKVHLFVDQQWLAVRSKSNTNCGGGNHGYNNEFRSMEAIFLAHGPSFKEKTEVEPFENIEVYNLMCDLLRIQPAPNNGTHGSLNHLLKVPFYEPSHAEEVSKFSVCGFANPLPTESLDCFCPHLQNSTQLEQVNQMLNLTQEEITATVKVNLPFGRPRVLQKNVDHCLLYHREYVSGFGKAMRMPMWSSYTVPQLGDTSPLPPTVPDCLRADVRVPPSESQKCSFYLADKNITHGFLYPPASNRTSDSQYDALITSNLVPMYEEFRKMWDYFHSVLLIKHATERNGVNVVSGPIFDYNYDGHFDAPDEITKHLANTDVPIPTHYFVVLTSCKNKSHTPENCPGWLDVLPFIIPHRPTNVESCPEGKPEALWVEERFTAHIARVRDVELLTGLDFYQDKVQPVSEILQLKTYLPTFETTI
Kind of data set: Inhibition of human NPP3 transfected in COS7 cells using pNP-TMP as substrate incubated for 35 mins. Type of data set: cell-based.

In data set [3] the test system is MCF7. Briefly: Antiproliferative activity against human MCF7 cells assessed as reduction in cell growth at 10 uM incubated for 24 hrs by MTT assay relative to control. The class given is functional. Put shortly:
(§1)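 MTT assay. Cells seeded at 4 × 10^4 per well and incubated overnight. Treated 24 h; DMSO served as negative control and doxorubicin as positive control. MTT dye 0.5 mg/mL added for 2 h at 37 °C, formazan dissolved in DMSO, absorbance read at 570 nm. Single-concentration screen at 10; dose-dependent dilutions gave IC50. WI-38 fibroblasts grown in DMEM with 10% FBS and 1% penicillin/streptomycin. Triplicate means ± S.E.M.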

In data set [4] the test system is HT-29. Kind of data set: Antiproliferative activity against human HT-29 cells assessed as reduction in cell growth at 10 uM incubated for 24 hrs by MTT assay relative to control. The class given is functional. In outline:
as §1
For orientation: Tetrazolium assays rely on reduction of a dye to a coloured formazan, in cell work by metabolically active cells.

For data set [5], the system named is HT-29. Kind of data set: Antiproliferative activity against human HT-29 cells assessed as reduction in cell growth incubated for 24 hrs by MTT assay. Type of data set: functional, cell-based. The note with it: HT-29, 24 h. Put shortly: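 HT-29 colon cancer cells seeded per well and incubated overnight, then exposed for 24 h to serial dilutions of compound (10 mM DMSO stock diluted in medium), with doxorubicin and DMSO controls. MTT (0.5 mg/mL) added for 2 h at 37 °C, formazan dissolved in DMSO, absorbance read at 570 nm. IC50 from triplicate assays, mean ± S.E.M.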

The subject of data set [6] is WI-38. Briefly: Cytotoxicity against human WI-38 cells assessed as reduction in cell growth incubated for 24 hrs by MTT assay. The conditions noted are these: WI-38, 24 h. The class given is cell-based. In outline: as §1
The nature of data set [7]: Toxicity in BALB/c mouse assessed as glucose level at 10 mg/kg, ip measured at 0 hrs (reference value: 106 to 141 mg/dl). The class given is organism-based. The note with it: in vivo. Put shortly: (§2)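 Male BALB/c mice weighing 30-35 g, five per group. Given i.p. at 10 or 20 mg/kg in (2-hydroxypropyl)-β-cyclodextrin solution. Control group received vehicle alone. Blood glucose (mg/dL) measured at 0, 30, 60, 90 and 120 min after injection.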

A short description of data set [8]: Toxicity in BALB/c mouse assessed as glucose level at 20 mg/kg, ip measured at 0 hrs (reference value: 106 to 141 mg/dl). The class given is organism-based. The note with it: in vivo. Put shortly:
as §2

Data set [9] is described as follows: Toxicity in BALB/c mouse assessed as glucose level at 10 mg/kg, ip measured at 30 mins (reference value: 106 to 141 mg/dl). The conditions noted are these: in vivo.
A short description of data set [10]: Toxicity in BALB/c mouse assessed as glucose level at 10 mg/kg, ip measured at 60 mins (reference value: 106 to 141 mg/dl). The conditions noted are these: in vivo.
A short description of data set [11]: Toxicity in BALB/c mouse assessed as glucose level at 10 mg/kg, ip measured at 90 mins (reference value: 106 to 141 mg/dl). The conditions noted are these: in vivo.
Data set [12] can be described thus: Toxicity in BALB/c mouse assessed as glucose level at 20 mg/kg, ip measured at 30 mins (reference value: 106 to 141 mg/dl). The note with it: in vivo.
A short description of data set [13]: Toxicity in BALB/c mouse assessed as glucose level at 20 mg/kg, ip measured at 60 mins (reference value: 106 to 141 mg/dl). The note with it: in vivo.
A short description of data set [14]: Toxicity in BALB/c mouse assessed as glucose level at 20 mg/kg, ip measured at 90 mins (reference value: 106 to 141 mg/dl). The conditions noted are these: in vivo.
Data set [15] can be described thus: Toxicity in BALB/c mouse assessed as glucose level at 10 mg/kg, ip measured at 120 mins (reference value: 106 to 141 mg/dl). The note with it: in vivo.
A short description of data set [16]: Toxicity in BALB/c mouse assessed as glucose level at 20 mg/kg, ip measured at 120 mins (reference value: 106 to 141 mg/dl). The conditions noted are these: in vivo.

Structures are written as SMILES.

For `Cc1ccc(S(=O)(=O)NC(=O)n2ccc3cc(Br)cnc32)cc1`, the IC50 – broadly, the midpoint of a concentration-inhibition curve – in data set [1] was 1.55 µM; in data set [2], 0.59 µM; in data set [5] it was 1.58 µM; in [6], 18.4 µM. For the same compound, the results for the inhibition at 10 µM in data set [3] and in [4] were 28% and 82.4%, respectively. The Activity in [7] is 108 mg/dL; in data set [8], 114 mg/dL; in data set [9] it was 103 mg/dL; in data set [10], 122 mg/dL; in data set [11], 124 mg/dL; in [12] it was 113 mg/dL. The Activity in data set [13] was 114 mg/dL; in data set [14], 128 mg/dL; in data set [15] it was 121 mg/dL; in data set [16], 121 mg/dL.
